# Tests used:
# [1] = Stability of the compound in DMSO-d6 solvent after several weeks by 1H NMR method; type: physicochemical
# [2] = molecular target: DNA topoisomerase 2-alpha (Homo sapiens, UniProt P11388); assay: Inhibition of human topoisomerase-2alpha assessed as reduction in enzyme-mediated decatenation using kinetoplast DNA as substrate after 15 mins by ethidium bromide staining based agarose gel electrophoresis method
# Escherichia coli [3] = assay: Antibacterial activity against Escherichia coli BAS3023 harboring imp mutant by microdilution method; type: functional
# Method in brief: (§1)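 MICs determined by standard broth microdilution in cation-adjusted Mueller-Hinton Broth; E. coli BAS3023 carries an imp mutation conferring membrane permeability to small molecules, MG1655 K12 is wild type.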
# [4] = Inhibition of human topoisomerase type 1B assessed as reduction in enzyme-mediated relaxation of supercoiled pBAD/Thio DNA after 30 mins by agarose gel electrophoresis method
# Method in brief: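 Human topoisomerase I, 0.5 U, in manufacturer's reaction buffer; enzyme mixed with compound before 200 ng supercoiled pBAD/Thio plasmid added, 20 μL final. 37 °C for 30 minutes; stopped with SDS/bromophenol blue/glycerol buffer; agarose gel electrophoresis read-out.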
# Escherichia coli [5] = assay: Antibacterial activity against Escherichia coli K12 MG1655 by microdilution method; type: functional; settings: K-12 substr. MG1655; method in brief: as §1
# [6] = Solubility in DMSO-d6 solvent by 1H NMR method; type: physicochemical
# [7] = Inhibition of recombinant Escherichia coli topoisomerase 1a expressed in Escherichia coli assessed as reduction in enzyme-mediated relaxation of supercoiled pBAD/Thio DNA preincubated with enzyme followed by substrate addition measured after 30 mins by high-throughput screening assay
# [8] = Inhibition of recombinant Escherichia coli topoisomerase 1a expressed in Escherichia coli assessed as reduction in enzyme-mediated relaxation of supercoiled pBAD/Thio DNA preincubated with enzyme followed by substrate addition measured after 30 mins by ethidium bromide staining based agarose gel electrophoresis method
# [9] = Inhibition of recombinant Escherichia coli DNA gyrase expressed in Escherichia coli assessed as reduction in enzyme-mediated supercoiling of relaxed circular DNA preincubated with enzyme followed by substrate addition measured after 30 mins by agarose gel electrophoresis method
# [10] = Stability of the compound in DMSO-d6 solvent after several weeks by HPLC method; type: physicochemical
# Bacillus spizizenii = assay: Antibacterial activity against Bacillus subtilis ATCC 6633 by microdilution method; type: functional
# Method in brief: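 Broth microdilution per standard protocol in cation-adjusted Mueller-Hinton broth; MIC taken as lowest inhibiting concentration.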
# Vero = assay: Cytotoxicity against African green monkey Vero cells assessed as reduction in cell viability after 72 hrs by MTS assay; type: cell-based; settings: Chlorocebus sabaeus
# [11] = test system: Mycobacterium tuberculosis; assay: Antimycobacterial activity against Mycobacterium tuberculosis H37Rv after 7 days by microplate alamar blue assay; type: functional; settings: 168 h
# DNA topoisomerase 2-alpha, sequence (P11388 whole entry): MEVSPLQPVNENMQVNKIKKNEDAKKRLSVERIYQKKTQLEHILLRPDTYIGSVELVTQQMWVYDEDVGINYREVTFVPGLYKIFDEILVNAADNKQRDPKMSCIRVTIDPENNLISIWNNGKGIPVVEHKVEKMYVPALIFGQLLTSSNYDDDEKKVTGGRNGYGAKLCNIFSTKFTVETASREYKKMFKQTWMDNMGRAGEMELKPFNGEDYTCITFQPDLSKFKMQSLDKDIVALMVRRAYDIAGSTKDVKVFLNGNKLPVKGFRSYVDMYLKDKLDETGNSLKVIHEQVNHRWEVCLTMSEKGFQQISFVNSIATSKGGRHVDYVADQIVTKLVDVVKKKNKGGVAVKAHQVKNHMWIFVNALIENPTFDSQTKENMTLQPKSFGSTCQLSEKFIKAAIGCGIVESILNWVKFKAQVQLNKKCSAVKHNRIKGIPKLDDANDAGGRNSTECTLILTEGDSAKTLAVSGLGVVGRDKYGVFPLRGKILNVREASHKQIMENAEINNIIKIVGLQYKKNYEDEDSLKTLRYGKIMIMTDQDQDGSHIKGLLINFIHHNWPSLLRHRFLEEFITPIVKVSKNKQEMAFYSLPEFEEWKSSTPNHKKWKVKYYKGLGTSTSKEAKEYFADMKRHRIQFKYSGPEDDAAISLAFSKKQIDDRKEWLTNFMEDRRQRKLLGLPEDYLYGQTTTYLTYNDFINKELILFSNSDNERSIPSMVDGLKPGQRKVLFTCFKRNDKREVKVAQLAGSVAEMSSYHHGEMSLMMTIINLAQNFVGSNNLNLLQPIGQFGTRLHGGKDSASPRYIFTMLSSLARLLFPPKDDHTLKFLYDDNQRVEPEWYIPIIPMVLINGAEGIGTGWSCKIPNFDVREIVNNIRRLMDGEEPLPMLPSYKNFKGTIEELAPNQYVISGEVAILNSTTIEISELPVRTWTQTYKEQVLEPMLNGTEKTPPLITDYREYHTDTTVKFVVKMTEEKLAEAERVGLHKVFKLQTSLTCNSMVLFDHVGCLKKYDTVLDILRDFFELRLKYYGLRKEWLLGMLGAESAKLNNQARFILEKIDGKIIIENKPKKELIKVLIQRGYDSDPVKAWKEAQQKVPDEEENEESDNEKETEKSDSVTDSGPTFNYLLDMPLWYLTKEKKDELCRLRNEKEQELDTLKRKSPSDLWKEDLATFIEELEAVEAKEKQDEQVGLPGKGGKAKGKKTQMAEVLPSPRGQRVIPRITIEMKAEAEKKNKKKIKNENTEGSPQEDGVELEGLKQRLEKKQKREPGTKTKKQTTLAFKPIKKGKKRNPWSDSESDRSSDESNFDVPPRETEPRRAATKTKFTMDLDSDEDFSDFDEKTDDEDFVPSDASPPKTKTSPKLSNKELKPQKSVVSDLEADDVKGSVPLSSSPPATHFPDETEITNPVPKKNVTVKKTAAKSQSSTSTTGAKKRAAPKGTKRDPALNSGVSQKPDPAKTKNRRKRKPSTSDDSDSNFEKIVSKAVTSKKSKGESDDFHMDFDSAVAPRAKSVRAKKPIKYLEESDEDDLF
Structure (SMILES),Stability [1],IC50 [2],MIC (Escherichia coli [3]),IC50 [4],MIC (Escherichia coli [5]),solubility [6],IC50 [7],IC50 [8],pIC50 [8],IC50 [9],Stability [10],MIC (Bacillus spizizenii),IC50 (Vero),MIC [11]
Nc1ccc2c(c1)Oc1c(F)c(F)cc3c(=O)c(C(=O)O)cn-2c13,Stable,> 500 µM,0.78 to 1.56 µM,31.3 µM,> 200 µM,Insoluble,0.8 to 2 µM,1.95 µM,5.71,> 125 µM,Stable,,,
CN1CCN(c2c(F)cc3c(=O)c(C(=O)O)cn4c3c2Oc2cc(N)ccc2-4)CC1,,3.9 to 7.8 µM,,15.6 µM,,,,0.48 µM,6.32,15.6 to 31.2 µM,,,,
N#Cc1ccc2c(c1)Oc1c(F)c(F)cc3c(=O)c(C(=O)O)cn-2c13,,,200 µM,,> 200 µM,,,31.2 µM,4.51,,,> 200 µM,,
CC(=O)Nc1ccc2c(c1)Oc1c(F)c(F)cc3c(=O)c(C(=O)O)cn-2c13,,,> 200 µM,,> 200 µM,,,7.8 µM,5.11,,,> 200 µM,,
Nc1ccc2c(c1)Oc1c(N3CC[C@H](N)C3)c(F)cc3c(=O)c(C(=O)O)cn-2c13,,,1.56 µM,,> 200 µM,,,0.48 to 0.97 µM,6.14,,,6.25 µM,> 63.1 µM,
O=C(O)c1cn2c3c(c(F)c(F)cc3c1=O)Oc1cc(C(F)(F)F)ccc1-2,,,> 200 µM,,> 200 µM,,,125 to 250 µM,3.61,,,25 µM,,
Nc1ccc2c(c1)Oc1c(N3CCNCC3)c(F)cc3c(=O)c(C(=O)O)cn-2c13,,1.95 to 3.9 µM,0.39 µM,7.8 µM,> 200 µM,,,0.24 µM,6.62,7.8 to 15.6 µM,,,> 126 µM,
Nc1ccc2c(c1)Oc1c(N3CCC(N4CCCCC4)CC3)c(F)cc3c(=O)c(C(=O)O)cn-2c13,,,0.39 to 0.78 µM,3.9 µM,> 200 µM,,,0.48 µM,,15.6 µM,,1.56 µM,24.4 µM,2.5 µM
CN1CCN(c2c(F)cc3c(=O)c(C(=O)O)cn4c3c2Oc2cc([N+](=O)[O-])ccc2-4)CC1,,,1.56 µM,31.2 µM,100 µM,,,1.95 µM,5.71,62.5 to 125 µM,,0.78 µM,95 µM,19 µM
Nc1ccc2c(c1)Oc1c(NC3CCCC3)c(F)cc3c(=O)c(C(=O)O)cn-2c13,,,25 µM,,> 200 µM,,,3.9 µM,5.41,,,12.5 µM,,
CCOC(=O)c1cn2c3c(c(F)c(F)cc3c1=O)Oc1cc([N+](=O)[O-])ccc1-2,,,50 µM,,> 200 µM,,,15.6 µM,4.81,,,25 µM,,
Nc1ccc2c(c1)Oc1c(NCCc3ccccc3)c(F)cc3c(=O)c(C(=O)O)cn-2c13,,,50 µM,,> 200 µM,,,3.9 µM,5.41,,,25 to 50 µM,,
Nc1ccc2c(c1)Oc1c(NCCN3CCOCC3)c(F)cc3c(=O)c(C(=O)O)cn-2c13,,,0.78 µM,7.8 to 15.6 µM,> 200 µM,,,,,15.6 to 31.2 µM,,1.56 µM,43 µM,21.6 µM
O=C(O)c1cn2c3c(c(N4CCNCC4)c(F)cc3c1=O)Oc1cc([N+](=O)[O-])ccc1-2,,,> 200 µM,,> 200 µM,,,3.9 µM,5.41,,,> 200 µM,,
Nc1ccc2c(c1)Oc1c(NC3CCCCC3)c(F)cc3c(=O)c(C(=O)O)cn-2c13,,,25 µM,,> 200 µM,,,3.9 µM,5.41,,,12.5 µM,,
N[C@H]1CCN(c2c(F)cc3c(=O)c(C(=O)O)cn4c3c2Oc2cc([N+](=O)[O-])ccc2-4)C1,,1.95 to 3.9 µM,1.56 µM,7.8 µM,> 200 µM,,,0.48 µM,6.32,3.9 µM,,0.78 µM,> 50 µM,> 50 µM
CC1CCN(c2c(F)cc3c(=O)c(C(=O)O)cn4c3c2Oc2cc(N)ccc2-4)CC1,,,3.12 µM,,> 200 µM,,,3.9 µM,5.41,,,0.78 µM,,
CCOC(=O)c1cn2c3c(c(N4CCN(C)CC4)c(F)cc3c1=O)Oc1cc([N+](=O)[O-])ccc1-2,,,25 µM,,> 200 µM,,,1.95 µM,5.71,,,50 µM,,
CC(=O)c1ccc2c(c1)Oc1c(F)c(F)cc3c(=O)c(C(=O)O)cn-2c13,,,> 200 µM,,> 200 µM,,,15.6 µM,4.81,,,> 200 µM,,
O=C(O)c1cn2c3c(c(F)c(F)cc3c1=O)Oc1cc([N+](=O)[O-])c(Cl)cc1-2,,,0.39 µM,31.2 µM,50 µM,,,31.2 µM,4.51,62.5 µM,,3.12 µM,> 127 µM,29 µM
CCOC(=O)c1cn2c3c(c(F)c(F)cc3c1=O)Oc1cc(C(F)(F)F)ccc1-2,,,> 200 µM,,> 200 µM,,,125 to 250 µM,3.6,,,> 200 µM,,
CC(C)(C)OC(=O)N[C@H]1CCN(c2c(F)cc3c(=O)c(C(=O)O)cn4c3c2Oc2cc(N)ccc2-4)C1,,,,,> 200 µM,,,3.9 µM,5.41,,,12.5 µM,,
CCCCCCNc1c(F)cc2c(=O)c(C(=O)O)cn3c2c1Oc1cc(N)ccc1-3,,,> 200 µM,,> 200 µM,,,15.6 µM,4.81,,,> 200 µM,,
CCOC(=O)c1cn2c3c(c(F)c(F)cc3c1=O)Oc1cc(C#N)ccc1-2,,,> 200 µM,,> 200 µM,,,31.2 µM,4.51,,,200 µM,,
Nc1ccc2c(c1)Oc1c(N3CCOCC3)c(F)cc3c(=O)c(C(=O)O)cn-2c13,,,0.19 to 0.39 µM,,> 200 µM,,,0.97 µM,6.01,7.8 µM,,0.19 µM,24.7 µM,3.5 µM
O=C(O)c1cn2c3c(c(F)c(F)cc3c1=O)Oc1cc([N+](=O)[O-])ccc1-2,,,0.78 µM,,200 µM,,,15.6 µM,4.81,,,12.5 µM,,
Nc1ccc2c(c1)Oc1c(N3CC[C@@H](N)C3)c(F)cc3c(=O)c(C(=O)O)cn-2c13,,,6.25 µM,,,,,0.48 to 0.97 µM,6.14,,,12.5 µM,> 63.1 µM,> 63.1 µM

# From ChEMBL document CHEMBL4041482, “Synthesis, evaluation, and CoMFA study of fluoroquinophenoxazine derivatives as bacterial topoisomerase IA inhibitors” (Eur J Med Chem, 2017)
